Source: ChEMBL document CHEMBL1671756, “In vitro and in vivo antifungal susceptibilities of the Mucoralean fungus Cunninghamella” (2010)
Active and inactive are the calls of the source. The calls are words filed in the database; no cut-off is given here.

Experiments:
[1] = system: Cunninghamella bertholletiae; experiment: Antifungal activity against Cunninghamella bertholletiae FMR 9598 infected in neutropenic OF1 mouse assessed as increase in mouse survival rate at 0.8 mg/kg, iv qd administered 1 day after infection for 7 days relative to untreated control; type: functional, organism-based; design: dose 0.8 mg/kg
How it was run: (§1)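 Male OF1 mice (~30 g) were made neutropenic with cyclophosphamide 200 mg/kg i.p. plus 5-fluorouracil 150 mg/kg i.v. 1 day before challenge. Challenge was 1 × 10⁴ CFU sporangiospores in 0.2 ml saline via the lateral tail vein. Mice got ceftazidime 5 mg/day s.c. on days 1–7. Dosing started 24 h post-challenge for 7 days. There were 10 mice/group, observed daily for 20 days. Kaplan-Meier analysis with log-rank test.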

[2] = system: Cunninghamella bertholletiae; experiment: Antifungal activity against Cunninghamella bertholletiae UTHSC 05-2275 infected in neutropenic OF1 mouse assessed as increase in mouse survival rate at 0.8 mg/kg, iv qd administered 1 day after infection for 7 days relative to untreated control; type: functional, organism-based; design: dose 0.8 mg/kg; how it was run: as §1
[3] = system: Cunninghamella bertholletiae; experiment: Antifungal activity against Cunninghamella bertholletiae UTHSC 06-1945 infected in neutropenic OF1 mouse assessed as decreased fungal load in kidney at 0.8 mg/kg, iv qd administered 1 day post infection measured after 4 to 5 days relative to untreated control; type: functional, organism-based; design: dose 0.8 mg/kg
How it was run: (§2)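 Neutropenic male OF1 mice (cyclophosphamide 200 mg/kg i.p. plus 5-fluorouracil 150 mg/kg i.v., day −1) were given 1 × 10⁴ CFU sporangiospores i.v. in 0.2 ml saline. Treatment from 24 h: 0.8 mg/kg i.v. or oral doses once daily; 10 mice per group. Killed at day 5 (day 4 if moribund). About half of brain, lungs and kidneys homogenized in saline; 10-fold dilutions plated on PDA for 24 h at 35°C; log₁₀ CFU/g tissue.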

[4] = system: Cunninghamella bertholletiae; experiment: Antifungal activity against Cunninghamella bertholletiae UTHSC 05-2275 infected in diabetic OF1 mouse assessed as increase in mouse survival rate at 40 mg/kg, po qd administered 1 day after infection for 7 days relative to untreated control; type: functional, organism-based; design: dose 40 mg/kg
How it was run: (§3)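 Male OF1 mice made diabetic with streptozocin 210 mg/kg i.p.; blood glucose above 250 mg/dl at day 10 required. Infected i.v. via the tail vein with 1 × 10⁵ CFU sporangiospores in 0.2 ml saline. Ceftazidime 5 mg/day s.c. on days 1–7. Oral once-daily treatment from day 1 for 7 days; 10 mice per group; followed for 20 days; Kaplan-Meier mean survival time, log-rank test.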

[5] = system: Cunninghamella bertholletiae; experiment: Antifungal activity against Cunninghamella bertholletiae UTHSC 05-2275 infected in neutropenic OF1 mouse assessed as increase in mouse survival rate at 25 mg/kg, po bid administered 1 day after infection for 7 days relative to untreated control
[6] = system: Cunninghamella bertholletiae; experiment: Antifungal activity against Cunninghamella bertholletiae FMR-9598 infected in neutropenic OF1 mouse assessed as decreased fungal load in brain at 0.8 mg/kg, iv qd administered 1 day post infection measured after 4 to 5 days relative to untreated control; type: functional, organism-based; design: dose 0.8 mg/kg; how it was run: as §2
[7] = system: Cunninghamella bertholletiae; experiment: Antifungal activity against Cunninghamella bertholletiae UTSCH 05-2275 infected in diabetic OF1 mouse assessed as decreased fungal load in kidney at 40 mg/kg, po qd administered 1 day post infection measured after 4 to 5 days relative to untreated control; type: functional, organism-based; design: dose 40 mg/kg
How it was run: (§4)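 Diabetic male OF1 mice (streptozocin 210 mg/kg i.p.; glucose above 250 mg/dl) were challenged i.v. with 1 × 10⁵ CFU sporangiospores. Oral once-daily dosing from day 1 for 7 days; 10 mice per group. Killed at day 5 (day 4 if moribund). About half of each organ homogenized in saline; serial 10-fold dilutions plated on PDA for 24 h at 35°C; log₁₀ CFU/g tissue.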

[8] = system: Cunninghamella bertholletiae; experiment: Antifungal activity against Cunninghamella bertholletiae UTHSC 05-2275 infected in diabetic OF1 mouse assessed as increase in mouse survival rate at 20 mg/kg, po qd administered 1 day after infection for 7 days relative to untreated control; type: functional, organism-based; design: dose 20 mg/kg; how it was run: as §3
[9] = system: Cunninghamella bertholletiae; experiment: Antifungal activity against Cunninghamella bertholletiae UTSCH 05-2275 infected in diabetic OF1 mouse assessed as decreased fungal load in brain at 80 mg/kg, po qd administered 1 day post infection measured after 4 to 5 days relative to untreated control; type: functional, organism-based; design: dose 80 mg/kg; how it was run: as §4
[10] = system: Cunninghamella bertholletiae; experiment: Antifungal activity against Cunninghamella bertholletiae UTHSC 05-2275 infected in diabetic OF1 mouse assessed as increase in mouse survival rate at 80 mg/kg, po qd administered 1 day after infection for 7 days relative to untreated control; type: functional, organism-based; design: dose 80 mg/kg; how it was run: as §3
[11] = system: Cunninghamella bertholletiae; experiment: Antifungal activity against Cunninghamella bertholletiae UTHSC 05-2275 infected in neutropenic OF1 mouse assessed as decreased fungal load in brain at 60 mg/kg, po qd administered 1 day post infection measured after 4 to 5 days relative to untreated control; type: functional, organism-based; design: dose 60 mg/kg; how it was run: as §2

SMILES | Activity [1] | Activity [2] | Activity [3] | Activity [4] | Activity [5] | Activity [6] | Activity [7] | Activity [8] | Activity [9] | Activity [10] | Activity [11]
C[C@@H]1[C@H](O)[C@@H](C)/C=C/C=C/C=C/C=C/C=C/C=C/C=C/[C@H](O[C@@H]2O[C@H](C)[C@@H](O)[C@H](N)[C@@H]2O)C[C@@H]2O[C@](O)(C[C@@H](O)C[C@@H](O)[C@H](O)CC[C@@H](O)C[C@@H](O)CC(=O)O[C@H]1C)C[C@H](O)[C@H]2C(=O)O [AMPHOTERICIN B] | inactive | Active | Active | – | – | – | – | – | – | – | –
CC[C@@H]([C@H](C)O)n1ncn(-c2ccc(N3CCN(c4ccc(OC[C@@H]5CO[C@@](Cn6cncn6)(c6ccc(F)cc6F)C5)cc4)CC3)cc2)c1=O [POSACONAZOLE] | – | – | – | Active | inactive | Active | Active | inactive | Active | Active | Active
